Source: ChEMBL document CHEMBL3580567 (J Med Chem, 2015)
≈ marks a conversion by molar mass, not a printed value. Calls of active or inactive are those of the source. No cut-off for these calls is given here.

Columns and labels:
[1] = biological target: T1, Melatonin receptor type 1B (Homo sapiens, UniProt P49286); assay: Agonist activity at human melatonin receptor-2 transfected in CHO cell membranes after 1 hr by GTPgammaS binding assay; type: functional
T1 sequence (P49286 whole entry): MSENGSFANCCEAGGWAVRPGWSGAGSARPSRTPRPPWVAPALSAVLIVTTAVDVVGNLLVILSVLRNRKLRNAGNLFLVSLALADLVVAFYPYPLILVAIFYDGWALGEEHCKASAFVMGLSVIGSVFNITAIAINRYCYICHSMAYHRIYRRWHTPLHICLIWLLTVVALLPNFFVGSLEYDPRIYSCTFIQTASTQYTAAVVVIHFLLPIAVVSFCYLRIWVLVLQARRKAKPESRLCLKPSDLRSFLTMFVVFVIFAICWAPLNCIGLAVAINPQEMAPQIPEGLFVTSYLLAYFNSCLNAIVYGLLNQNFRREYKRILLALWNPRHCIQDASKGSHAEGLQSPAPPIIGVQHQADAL

[2] = biological target: T2, Melatonin receptor type 1A (Homo sapiens, UniProt P48039); assay: Agonist activity at human recombinant melatonin receptor-1 expressed in CHO cells assessed as effect on impedance by cellular dielectric spectroscopy; type: cell-based
T2 sequence (P48039 whole entry): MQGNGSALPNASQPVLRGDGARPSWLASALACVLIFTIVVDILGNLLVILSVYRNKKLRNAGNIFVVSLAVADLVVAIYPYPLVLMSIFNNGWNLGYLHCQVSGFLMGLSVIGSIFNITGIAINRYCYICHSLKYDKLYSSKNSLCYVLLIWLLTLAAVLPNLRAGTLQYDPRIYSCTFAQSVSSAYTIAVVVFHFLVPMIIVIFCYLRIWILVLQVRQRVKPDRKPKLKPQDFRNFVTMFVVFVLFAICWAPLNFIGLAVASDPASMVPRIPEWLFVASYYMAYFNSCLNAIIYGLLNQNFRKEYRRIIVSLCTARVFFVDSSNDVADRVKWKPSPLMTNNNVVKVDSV
How it was run: (§1)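 Functional agonist profiling was done by CEREP on cells expressing human recombinant MT receptors. MT1 was read by cellular dielectric spectroscopy and MT2 by homogeneous time-resolved fluorescence. The protocols are those on the company website.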

Homo sapiens = organism: Homo sapiens; assay: Selectivity ratio of Ki for human melatonin receptor-1 to Ki for human melatonin receptor-2
[3] = Thermodynamic solubility in buffer at pH 5.5 after 24 hrs by UV spectra analysis; type: physicochemical; details: read-out: Therm_solubility
[4] = Permeability of the compound at 100 ug/ml after 240 mins by PAMPA; type: physicochemical; details: 4 h
How it was run: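 For PAMPA-BBB, the filter was coated with porcine brain lipid in dodecane (20 mg/mL). Donor compound was 100 µg/mL in PBS:ethanol 70:30, pH 7.4, and the acceptor held PBS:ethanol 70:30. Plates were incubated 240 min at 25 °C. Acceptor concentration was read by UV-Vis at five wavelengths in four wells, over at least three runs. Eleven quality-control standards were included.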

[5] = Thermodynamic solubility in NH4Cl buffer at pH 9.3 after 24 hrs by UV spectra analysis; type: physicochemical; details: read-out: Therm_solubility
How it was run: (§2)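 Thermodynamic solubility: about 1 mg of solid was saturated in 200 µL buffer and stirred 24 h at rt at 320 rpm, then centrifuged. Supernatant was diluted with buffer-MeCN 80:20 and read by UV at its absorbance maximum. Values were quantified against a calibration line from a 10 mM DMSO stock, checked with a quality-control standard. Runs were in triplicate. The buffers were pH 7.4 phosphate 45 mM and NH4Cl for the basic pH.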

[6] = (§3) Induction of primary neuronal stem cell differentiation derived from subgranular zone of dentate gyrus of Wistar rat hippocampus assessed as upregulation of TuJ1 expression at 10 uM incubated for 7 days followed by 48 hrs incubation in presence of serum and absence of EGF by DAPI staining-based fluorescence microscopic analysis in presence of melatonin receptor antagonist luzindole; type: functional; details: Primary neuron
How it was run: (§4)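 Neurospheres came from the SGZ of the dentate gyrus of adult male Wistar rats (8-12 weeks). They were grown in DMEM/F12 with 10 ng/mL EGF, 10 ng/mL FGF and B27. After 3 days, cultures were treated with compounds for 7 days. They were then plated on poly-L-lysine coverslips for 48 h with serum and without growth factors. Cells were immunostained for TuJ1 and MAP-2 with DAPI nuclei. Positive cells were counted by fluorescence microscopy in five NS per condition over three independent experiments. Untreated cultures gave basal values.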

[7] = biological target: T3, Melatonin receptor type 1B (Homo sapiens) (UniProt P49286); assay: Agonist activity at human melatonin receptor-2 transfected in CHO cell membranes after 1 hr by GTPgammaS binding assay relative to melatonin; type: functional
T3 sequence (whole entry): T1 sequence (P49286 whole entry)
How it was run: (§5)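 CHO membranes (20 µg/mL) stably expressing human MT1 or MT2 in 20 mM HEPES pH 7.4, 100 mM NaCl, 3 µM GDP, 3 mM MgCl2, 20 µg/mL saponin. Incubated with 0.2 nM [35S]GTPγS for 1 h at rt, then filtered. Non-specific binding defined with 10 µM GTPγS. Seven concentrations in duplicate; EC50 and Emax fitted.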

[8] = biological target: T2, Melatonin receptor type 1A; assay: Agonist activity at human melatonin receptor-1 transfected in CHO cell membranes after 1 hr by GTPgammaS binding assay; type: functional
[9] = as §3, with “analysis” for “analysis in presence of melatonin receptor antagonist luzindole”; type: functional; details: Primary neuron; how it was run: as §4
[10] = biological target: T2, Melatonin receptor type 1A; assay: Displacement of 2-[125I]-iodomelatonin from human melatonin receptor-1 transfected in CHO cell membranes after 120 mins
[11] = (§6) Induction of primary neuronal stem cell maturation derived from subgranular zone of dentate gyrus of Wistar rat hippocampus assessed as upregulation of MAP-2 expression at 10 uM incubated for 7 days by DAPI staining-based fluorescence microscopic analysis; type: functional; details: Primary neuron; how it was run: as §4
[12] = as §6, with “analysis in presence of melatonin receptor antagonist luzindole” for “analysis”; type: functional, tissue-based; details: Primary neuron; how it was run: as §4
[13] = biological target: T1, Melatonin receptor type 1B; assay: Displacement of 2-[125I]-iodomelatonin from human melatonin receptor-2 transfected in CHO cell membranes after 120 mins
[14] = biological target: T1, Melatonin receptor type 1B; assay: Agonist activity at human recombinant melatonin receptor-2 expressed in CHO cells assessed as decrease of cAMP level after 10 mins by HTRF assay; type: functional, cell-based; how it was run: as §1
[15] = Thermodynamic solubility in phosphate buffer at pH 7.4 after 24 hrs by UV spectra analysis; type: physicochemical; details: read-out: Therm_solubility; how it was run: as §2
[16] = biological target: T3, Melatonin receptor type 1B (Homo sapiens); assay: Agonist activity at human recombinant melatonin receptor-2 expressed in CHO cells assessed as decrease of cAMP level after 10 mins by HTRF assay relative to melatonin; type: functional, cell-based
[17] = biological target: T2, Melatonin receptor type 1A; assay: Agonist activity at human melatonin receptor-1 transfected in CHO cell membranes after 1 hr by GTPgammaS binding assay relative to melatonin; type: functional; how it was run: as §5
[18] = biological target: T2, Melatonin receptor type 1A; assay: Agonist activity at human recombinant melatonin receptor-1 expressed in CHO cells assessed as effect on impedance by cellular dielectric spectroscopy relative to melatonin; type: cell-based
[19] = biological target: 5-hydroxytryptamine receptor 2A (Rattus norvegicus, UniProt P14842); assay: Displacement of [3H]DOB from rat 5HT2A receptor expressed in mouse NIH/3T3 cells after 30 mins by liquid scintillation counting analysis; type: cell-based
Sequence of 5-hydroxytryptamine receptor 2A (P14842 whole entry): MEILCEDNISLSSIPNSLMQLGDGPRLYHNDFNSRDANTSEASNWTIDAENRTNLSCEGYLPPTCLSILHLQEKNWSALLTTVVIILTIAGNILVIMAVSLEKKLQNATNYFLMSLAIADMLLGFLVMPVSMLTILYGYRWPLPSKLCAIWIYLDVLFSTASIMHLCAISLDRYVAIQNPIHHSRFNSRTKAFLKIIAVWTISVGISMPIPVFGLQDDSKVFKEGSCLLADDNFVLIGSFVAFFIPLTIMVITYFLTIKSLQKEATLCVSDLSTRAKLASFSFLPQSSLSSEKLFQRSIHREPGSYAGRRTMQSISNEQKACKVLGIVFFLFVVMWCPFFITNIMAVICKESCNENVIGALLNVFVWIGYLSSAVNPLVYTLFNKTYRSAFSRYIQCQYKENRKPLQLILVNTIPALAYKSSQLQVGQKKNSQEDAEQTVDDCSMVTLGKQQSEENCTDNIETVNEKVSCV

[20] = biological target: T4, 5-hydroxytryptamine receptor 1A (Rattus norvegicus, UniProt P19327); assay: Displacement of [3H]8-OH DPAT from rat 5HT1A receptor expressed in CHO cells after 30 mins by liquid scintillation counting analysis; type: cell-based
T4 sequence (P19327 whole entry): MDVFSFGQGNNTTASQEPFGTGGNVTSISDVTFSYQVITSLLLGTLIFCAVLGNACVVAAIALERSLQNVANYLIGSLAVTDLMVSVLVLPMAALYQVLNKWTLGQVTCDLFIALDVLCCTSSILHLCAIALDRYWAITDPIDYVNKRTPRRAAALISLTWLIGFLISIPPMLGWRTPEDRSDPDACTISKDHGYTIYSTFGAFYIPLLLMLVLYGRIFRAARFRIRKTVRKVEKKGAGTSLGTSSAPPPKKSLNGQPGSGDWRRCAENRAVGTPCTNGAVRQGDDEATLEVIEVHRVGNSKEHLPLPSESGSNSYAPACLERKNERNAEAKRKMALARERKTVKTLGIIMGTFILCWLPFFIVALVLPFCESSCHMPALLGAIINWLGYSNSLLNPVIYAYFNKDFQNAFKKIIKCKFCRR

[21] = Solubility in the water; type: physicochemical; details: buffer

Structure (SMILES) | EC50 [1] | Ratio Ki (Homo sapiens) | Emax [7] | EC50 [8] | Ki [10] | Ki [13] | solubility thermodynamic at 24 h [15] | Emax [17] | also measured
COc1ccc2[nH]cc(CCc3n[nH]c(=O)o3)c2c1 | 29 nM | 10 | 30% | 326 nM | 35 nM | 4 nM | 2100 µM (≈ 544 µg/mL) | 26% | EC50 [2]: 48 nM; solubility thermodynamic at 24 h [3]: 1410 µM (≈ 365 µg/mL); permeability [4]: permeable; solubility thermodynamic at 24 h [5]: 7920 µM (≈ 2050 µg/mL); Activity [6]: inactive; Activity [9]: Active; Activity [11]: Active; Activity [12]: inactive; EC50 [14]: 5.5 nM; Emax [16]: 97%; Emax [18]: 100%
C#CCNC(=O)CCc1c[nH]c2ccc(OC)cc12 |  | 5 | 99% |  |  |  |  | 106% | Activity [9]: Active; Activity [11]: inactive
COc1ccc2[nH]cc(Cc3n[nH]c(=O)n3C)c2c1 | > 1000 nM |  |  |  | > 1000 nM | 560 nM |  |  | 
C=CCNC(=O)Cc1c[nH]c2ccc(OC)cc12 | 132 nM | 3.5 | 70% | 525 nM | 17 nM | 4.9 nM |  | 64% | 
COc1ccc2[nH]cc(CCc3ncc(C)o3)c2c1 | 503 nM |  | 32% |  | > 1000 nM | 498 nM |  |  | 
C#CCNC(=O)Cc1c[nH]c2ccc(OC)cc12 | 81 nM | 3.6 | 82% | 289 nM | 14 nM | 3.8 nM |  | 67% | 
CC(=O)NCCc1c(Cc2ccccc2)[nH]c2ccccc12 |  |  |  |  |  |  |  |  | Activity [9]: inactive
COc1ccc2[nH]cc(CCc3nc(C)no3)c2c1 |  |  |  |  | > 1000 nM | > 1000 nM |  |  | 
COc1ccc2[nH]cc(Cc3nnc(C)o3)c2c1 | 71 nM | 10 | 24% | > 1000 nM | 210 nM | 16 nM | 970 µM (≈ 236 µg/mL) |  | 
CCNc1nnc(Cc2c[nH]c3ccc(OC)cc23)s1 | 110 nM | > 500 | 35% |  | > 1000 nM | 17 nM | 1420 µM (≈ 409 µg/mL) |  | solubility thermodynamic at 24 h [3]: 1720 µM (≈ 495 µg/mL); solubility thermodynamic at 24 h [5]: 1440 µM (≈ 414 µg/mL); Activity [9]: Active
CCn1c(CCc2c[nH]c3ccc(OC)cc23)n[nH]c1=S |  |  |  |  | > 1000 nM | > 1000 nM | 137 µM (≈ 41.4 µg/mL) |  | solubility thermodynamic at 24 h [3]: 131 µM (≈ 39.6 µg/mL); solubility thermodynamic at 24 h [5]: 208 µM (≈ 62.9 µg/mL)
COc1ccc2[nH]cc(CCc3n[nH]c(=O)n3C)c2c1 |  |  |  |  | > 1000 nM | > 1000 nM | 1100 µM (≈ 301 µg/mL) |  | solubility thermodynamic at 24 h [3]: 860 µM (≈ 234 µg/mL); solubility thermodynamic at 24 h [5]: 1410 µM (≈ 383 µg/mL)
COc1ccc2[nH]cc(Cc3n[nH]c(=S)o3)c2c1 | > 1000 nM |  |  |  | > 1000 nM | 535 nM |  |  | 
COc1ccc2[nH]cc(CCc3n[nH]c(=S)o3)c2c1 | 1100 nM |  | 32% |  | > 1000 nM | 530 nM | 3460 µM (≈ 953 µg/mL) |  | solubility thermodynamic at 24 h [3]: 907 µM (≈ 250 µg/mL); solubility thermodynamic at 24 h [5]: 18700 µM (≈ 5140 µg/mL)
C=CCNC(=O)CCc1c[nH]c2ccc(OC)cc12 | 11 nM | 5.5 | 88% | 204 nM | 2.5 nM | 0.45 nM |  | 92% | 
COc1ccc2cccc(CCNC(C)=O)c2c1 [AGOMELATINE] |  |  |  |  |  |  | 804 µM (≈ 196 µg/mL) |  | 
COc1ccc2[nH]cc(CCN(C)C)c2c1 [MEBUFOTENIN] | 112 nM | 10 | 28% | 257 nM | 210 nM | 16 nM |  | 62% | Ki [19]: 92 nM; Ki [20]: 11 nM
COc1ccc2[nH]cc(Cc3nc(C)no3)c2c1 | 295 nM | 3.9 | 48% | 711 nM | 170 nM | 44 nM | 1160 µM (≈ 283 µg/mL) | 16% | 
COc1ccc2[nH]cc(CCc3nnco3)c2c1 | 457 nM | 8.6 | 25% | > 1000 nM | 570 nM | 68 nM |  |  | 
COc1ccc2[nH]cc(Cc3ncc(C)o3)c2c1 |  |  |  | 989 nM | 280 nM | > 1000 nM |  | 23% | 
CCn1c(Cc2c[nH]c3ccc(OC)cc23)n[nH]c1=S | > 1000 nM |  |  |  | > 1000 nM | 220 nM |  |  | 
COc1ccc2[nH]cc(Cc3n[nH]c(=O)o3)c2c1 | > 1000 nM |  |  |  | > 1000 nM | 160 nM |  |  | 
COc1ccc2[nH]cc(CCNC(C)=O)c2c1 [MELATONIN] |  |  |  |  |  |  | 6640 µM (≈ 1540 µg/mL) |  | Activity [6]: inactive; Activity [9]: Active; Activity [11]: Active; Activity [12]: inactive; solubility [21]: 400 µM (≈ 92.9 µg/mL)
